{"source": "ChEMBL document CHEMBL4017507", "about": "(J Med Chem, 2017)", "key": {"[1]": {"system": "Human betaherpesvirus 5", "experiment": "Antiviral activity against human cytomegalovirus AD-169 infected in human HEL cells assessed as inhibition of virus-induced cytopathic effect", "type": "functional, cell-based", "conditions": "Human betaherpesvirus 5, AD-169, HEL", "in_short": "(§1)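 Confluent HEL fibroblast monolayers were inoculated in 96-well plates with 100 CCID50 of virus in the presence of serially varied compound concentrations. Cytopathicity was scored once untreated infected controls reached full CPE.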"}, "[2]": {"system": "Human immunodeficiency virus 1", "experiment": "Antiviral activity against HIV1 X4LAI.04 infected in human MT4 cells assessed as decrease in viral replication by p24gag-based luminex assay", "type": "functional, cell-based", "conditions": "Human immunodeficiency virus 1, X4LAI.04, MT4", "in_short": "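10^6 MT-4 cells were infected with HIV-1 X4LAI.04 (7 ng p24) for 2 h at 37 °C, then washed with PBS and resuspended. Compounds were added and cultures were kept 3 days at 37 °C. Supernatant p24 was measured by bead-based Luminex. Inhibition was calculated as (1 − p24 treated/p24 untreated) × 100, and EC50 was derived from it.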"}, "[3]": {"system": "MT4", "experiment": "Cytotoxicity against human MT4 cells assessed as reduction in cell viability by cell counting method", "type": "cell-based", "in_short": "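MT-4 cultures, untreated or treated, were assessed with an automated cell counter using propidium iodide staining to enumerate total and dead cells.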"}, "[4]": {"system": "CCRF-CEM", "experiment": "Cytostatic activity human CEM cells assessed as reduction in cell viability after 72 hrs by cell counting method", "type": "cell-based", "conditions": "ccrf-cem, 72 h", "in_short": "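(5–7.5) × 10^? CEM cells per well were grown with compound for 72 h at 37 °C under humidified CO2. Cells were counted in a Coulter counter.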"}, "[5]": {"system": "Human alphaherpesvirus 1", "experiment": "Antiviral activity against Herpes simplex virus 1 KOS infected in human HEL cells assessed as inhibition of virus-induced cytopathic effect", "type": "functional, cell-based", "conditions": "Human alphaherpesvirus 1, KOS", "in_short": "as §1"}, "[6]": {"system": "Human alphaherpesvirus 2", "experiment": "Antiviral activity against Herpes simplex virus 2 G infected in human HEL cells assessed as inhibition of virus-induced cytopathic effect", "type": "functional, cell-based", "conditions": "Human alphaherpesvirus 2, strain G", "in_short": "as §1"}, "[7]": {"system": "Human alphaherpesvirus 1", "experiment": "Antiviral activity against ACV-resistant thymidine kinase deficient Herpes simplex virus 1 KOS infected in human HEL cells assessed as inhibition of virus-induced cytopathic effect", "type": "functional, cell-based", "conditions": "Human alphaherpesvirus 1, KOS", "in_short": "as §1"}, "[8]": {"experiment": "Cytotoxicity against human HEL cells assessed as alteration to cell morphology by microscopic analysis", "type": "cell-based", "in_short": "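Minimal cytotoxic concentration is the compound concentration giving a microscopically visible alteration of HEL cell morphology, scored in the antiviral assay cultures.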"}, "[9]": {"system": "Human betaherpesvirus 5", "experiment": "Antiviral activity against human cytomegalovirus Davis infected in human HEL cells assessed as inhibition of virus-induced cytopathic effect", "type": "functional, cell-based", "conditions": "Human betaherpesvirus 5, Davis", "in_short": "as §1"}, "[10]": {"system": "Human alphaherpesvirus 3", "experiment": "Antiviral activity against Varicella-Zoster virus OKA infected in human HEL cells assessed as inhibition of virus-induced cytopathic effect", "type": "functional, cell-based", "conditions": "Human alphaherpesvirus 3, strain Oka vaccine", "in_short": "(§2)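 Confluent HEL fibroblast cultures were inoculated with 20 PFU of VZV in the presence of varying compound concentrations. Plaque formation was recorded once untreated infected controls reached completion.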"}, "[11]": {"system": "Human alphaherpesvirus 3", "experiment": "Antiviral activity against thymidine kinase deficient Varicella-Zoster virus 07-1 infected in human HEL cells assessed as inhibition of virus-induced cytopathic effect", "type": "functional, cell-based", "conditions": "Human alphaherpesvirus 3, 07-1, HEL", "in_short": "as §2"}, "[12]": {"system": "HEL", "experiment": "Cytotoxicity against human HEL cells assessed as cell growth inhibition by cell counting method", "type": "cell-based"}, "[13]": {"experiment": "Drug metabolism assessed as carboxypeptidase Y (unknown origin)-mediated metabolite 81 formation measured after 2 hrs by [31P]-NMR spectroscopic analysis", "type": "ADME", "conditions": "human"}, "[14]": {"experiment": "Drug metabolism assessed as carboxypeptidase Y (unknown origin)-mediated metabolite 79 formation measured after 2 hrs by [31P]-NMR spectroscopic analysis", "type": "ADME", "conditions": "human"}, "[15]": {"system": "Human immunodeficiency virus 1", "experiment": "Antiviral activity against HIV1 X4LAI.04 infected in human tonsillar tissues assessed as inhibition of virus-induced cytopathic effect by p24gag-based luminex assay", "type": "functional", "conditions": "Human immunodeficiency virus 1, X4LAI.04", "in_short": "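Tonsillectomy tissue blocks of 2–3 mm³ were cultured on collagen sponge gels at the air–liquid interface, 27 blocks per donor per condition. Blocks were pretreated with compound overnight, infected with HIV-1 X4LAI.04 and cultured 12 days, with drug replenished at each medium change every 3 days. Medium p24 was measured by Luminex. Inhibition was calculated against untreated tissue, and EC50 was derived from it.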"}, "[16]": {"experiment": "Prodrug activation assessed as carboxypeptidase Y (unknown origin)-mediated 2-{5-[2-(2-Amino-6-chloro-purin-9-yl)-ethyl]-2-oxo-2lambda(5)-[1,3,2]dioxaphosphinan-2-ylamino}-propionic acid anion peak formation measured with in 1 hr by [31P]-NMR spectroscopic analysis", "conditions": "human"}, "[17]": {"experiment": "Prodrug activation assessed as carboxypeptidase Y (unknown origin)-mediated 2-((4-(2-amino-6-chloro-9H-purin-9-yl)-2-(hydroxymethyl)butoxy)oxidophosphorylamino)propanoate peak formation measured after […] by [31P]-NMR spectroscopic analysis", "conditions": "human"}, "[18]": {"experiment": "Prodrug activation assessed as carboxypeptidase Y (unknown origin)-mediated 2-((4-(2-amino-6-chloro-9H-purin-9-yl)-2-(hydroxymethyl)butoxy)oxidophosphorylamino)propanoate formation measured after 8 hrs by [31P]-NMR spectroscopic analysis", "conditions": "human"}, "[19]": {"experiment": "Prodrug activation assessed as carboxypeptidase Y (unknown origin)-mediated 2-((4-(2-amino-6-chloro-9H-purin-9-yl)-2-(hydroxymethyl)butoxy)oxidophosphorylamino)propanoate formation by mass spectroscopic analysis", "conditions": "human"}, "[20]": {"experiment": "Drug metabolism assessed as carboxypeptidase Y (unknown origin)-mediated metabolite 79 formation measured after 14 hrs by [31P]-NMR spectroscopic analysis", "type": "ADME", "conditions": "human"}, "[21]": {"experiment": "Drug metabolism assessed as carboxypeptidase Y (unknown origin)-mediated metabolite 81 peak measured after 14 hrs by [31P]-NMR spectroscopic analysis", "type": "ADME", "conditions": "human"}, "[22]": {"experiment": "Drug metabolism assessed as carboxypeptidase Y (unknown origin)-mediated metabolite 81 peak formation measured with in 30 mins by [31P]-NMR spectroscopic analysis", "type": "ADME", "conditions": "human, 0.5 h"}}, "data": [{"smiles": "CCCOC(=O)[C@H](C)NP(=O)(OCC(CO)CCn1cnc2c(OC)nc(N)nc21)Oc1cccc2ccccc12", "note": "(some centres undefined)", "values": [{"measurement": "EC50", "setting": "[1]", "value": 32, "unit": "µM"}, {"measurement": "EC50", "setting": "[2]", "value": 11, "unit": "µM"}, {"measurement": "IC50", "setting": "[3]", "value": 13, "unit": "µM"}, {"measurement": "CC50", "setting": "[4]", "value": 17, "unit": "µM"}, {"measurement": "EC50", "setting": "[5]", "value": 14, "unit": "µM"}, {"measurement": "EC50", "setting": "[6]", "value": 15, "unit": "µM"}, {"measurement": "EC50", "setting": "[7]", "value": "≥ 20", "unit": "µM"}, {"measurement": "MCC", "setting": "[8]", "value": "50 to 100", "unit": "µM"}, {"measurement": "EC50", "setting": "[9]", "value": 50, "unit": "µM"}, {"measurement": "EC50", "setting": "[10]", "value": 3.7, "unit": "µM"}, {"measurement": "EC50", "setting": "[11]", "value": 9.1, "unit": "µM"}, {"measurement": "CC50", "setting": "[12]", "value": 14.4, "unit": "µM"}, {"measurement": "Drug metabolism", "setting": "[13]", "value": "Metabolite_Detected"}, {"measurement": "Drug metabolism", "setting": "[14]", "value": "Metabolite_Detected"}]}, {"smiles": "C[C@H](NP1(=O)OCC(OCn2cnc3c(Cl)nc(N)nc32)CO1)C(=O)OCc1ccccc1", "note": "(some centres undefined)", "values": [{"measurement": "EC50", "setting": "[2]", "value": 85, "unit": "µM"}, {"measurement": "IC50", "setting": "[3]", "value": 150, "unit": "µM"}, {"measurement": "CC50", "setting": "[4]", "value": 165, "unit": "µM"}, {"measurement": "EC50", "setting": "[15]", "value": 9, "unit": "µM"}, {"measurement": "EC50", "setting": "[5]", "value": "> 100", "unit": "µM"}, {"measurement": "EC50", "setting": "[6]", "value": "> 100", "unit": "µM"}, {"measurement": "EC50", "setting": "[7]", "value": "> 100", "unit": "µM"}, {"measurement": "MCC", "setting": "[8]", "value": "> 100", "unit": "µM"}, {"measurement": "Drug metabolism", "setting": "[16]", "value": "Metabolite_Detected"}, {"measurement": "Drug metabolism", "setting": "[17]", "value": "Metabolite_Detected"}, {"measurement": "Drug metabolism", "setting": "[18]", "value": "Metabolite_Detected"}, {"measurement": "Drug metabolism", "setting": "[19]", "value": "Metabolite_Detected"}]}, {"smiles": "CCCOC(=O)[C@H](C)NP(=O)(OCC(CCn1cnc2c(OC)nc(N)nc21)COP(=O)(N[C@@H](C)C(=O)OCCC)Oc1cccc2ccccc12)Oc1cccc2ccccc12", "note": "(some centres undefined)", "values": [{"measurement": "EC50", "setting": "[1]", "value": 32, "unit": "µM"}, {"measurement": "EC50", "setting": "[2]", "value": 9.7, "unit": "µM"}, {"measurement": "IC50", "setting": "[3]", "value": 20, "unit": "µM"}, {"measurement": "CC50", "setting": "[4]", "value": 6.8, "unit": "µM"}, {"measurement": "EC50", "setting": "[5]", "value": "> 100", "unit": "µM"}, {"measurement": "EC50", "setting": "[6]", "value": "> 100", "unit": "µM"}, {"measurement": "EC50", "setting": "[7]", "value": "> 100", "unit": "µM"}, {"measurement": "MCC", "setting": "[8]", "value": "50 to 100", "unit": "µM"}, {"measurement": "EC50", "setting": "[9]", "value": 40, "unit": "µM"}, {"measurement": "EC50", "setting": "[10]", "value": 6.1, "unit": "µM"}, {"measurement": "EC50", "setting": "[11]", "value": 8.1, "unit": "µM"}, {"measurement": "CC50", "setting": "[12]", "value": 4.9, "unit": "µM"}, {"measurement": "Drug metabolism", "setting": "[20]", "value": "Metabolite_Detected"}, {"measurement": "Drug metabolism", "setting": "[21]", "value": "Metabolite_Detected"}]}, {"smiles": "C[C@H](NP(=O)(OCC(CO)CCn1cnc2c(Cl)nc(N)nc21)Oc1ccccc1)C(=O)OCc1ccccc1", "note": "(mixture of isomers)", "values": [{"measurement": "EC50", "setting": "[1]", "value": "> 100", "unit": "µM"}, {"measurement": "EC50", "setting": "[2]", "value": 1, "unit": "µM"}, {"measurement": "IC50", "setting": "[3]", "value": 20, "unit": "µM"}, {"measurement": "CC50", "setting": "[4]", "value": 33, "unit": "µM"}, {"measurement": "EC50", "setting": "[15]", "value": 4, "unit": "µM"}, {"measurement": "EC50", "setting": "[5]", "value": "> 100", "unit": "µM"}, {"measurement": "EC50", "setting": "[6]", "value": "> 100", "unit": "µM"}, {"measurement": "EC50", "setting": "[7]", "value": "> 100", "unit": "µM"}, {"measurement": "MCC", "setting": "[8]", "value": "> 100", "unit": "µM"}, {"measurement": "EC50", "setting": "[9]", "value": "> 100", "unit": "µM"}, {"measurement": "EC50", "setting": "[10]", "value": 37.3, "unit": "µM"}, {"measurement": "EC50", "setting": "[11]", "value": 42.9, "unit": "µM"}, {"measurement": "CC50", "setting": "[12]", "value": 39, "unit": "µM"}, {"measurement": "Drug metabolism", "setting": "[22]", "value": "Metabolite_Detected"}]}]}
